Measured values gathered from unrelated publications.
Compare with care: the assays were run in different laboratories.
Target: Mitogen-activated protein kinase kinase kinase 10 (MAP3K10, Homo sapiens, UniProt Q02779)

Structure (SMILES) | assay | setting | endpoint | value
O=c1[nH]c2ccccc2n1C1CCN(Cc2ccc(-c3[nH]c4cc5ncnc5cc4nc3-c3ccccc3)cc2)CC1 | cell-free assay | 0.5 µM | remaining signal | 102%
N#CC1(c2ccccn2)CCN(Cc2cc(C(=O)O)c(=O)n3ccccc23)CC1 | cell-free assay, competition with immobilised ligand | 1 µM | remaining binding | 97%
COc1ncccc1-c1cnn2ccc(N3CCN(C(=O)OC(C)C)CC3)nc12 | binding, competition with immobilised ligand | 1 µM | remaining binding | 96%
Cc1nn(C)cc1-c1nc2c(N3CCN(Cc4ccc(Cl)cc4)CC3)c(Cl)cnc2[nH]1 | binding, competition with immobilised ligand | 1 µM | remaining binding | 5.4%
CC(C)(C)c1cc(C=C(C#N)C#N)cc(Br)c1O | enzyme activity, inhibitor | 0.5 µM | remaining activity | 100%
Cn1cc(-c2cccc(N3CCc4c(sc5c4CC(C)(C)C5)C3=O)c2CO)cc(Nc2ccncn2)c1=O | enzyme activity, inhibitor | 1 µM | inhibition | -5%
Nc1ncc(-c2nc(N3CCOCC3)nc(N3CCOCC3)n2)c(C(F)F)n1 | binding, competition with immobilised ligand | 10 µM | remaining binding | 53%
Cn1cc(-c2cc(F)cc(N3CCn4c(cc5c4CCCC5)C3=O)c2CO)cc(Nc2ccc(N3CCN(C4COC4)CC3)cn2)c1=O | enzyme activity, inhibitor | 0.1 µM | inhibition | -7%
Cn1cncc1[C@@](O)(COc1ccc(C#N)cc1-c1ccc(OC(F)(F)F)cc1)c1ccc(C#N)cc1 | cell-free assay, competition with immobilised ligand | 1 µM | remaining binding | 98%
